Experimental findings from ChEMBL document CHEMBL4304782, “Antioxidant, Anti-inflammatory, and Neuroprotective Effects of Novel Vinyl Sulfonate Compounds as Nrf2 Activator” (ACS Med Chem Lett, 2019) are described below.

Calls of active or inactive are those of the source. The rule behind the calls is not given here.

The subject of data set [1] is Mus musculus. Briefly: Anti-parkinson's activity in MPTP-induced C57Bl/6 mouse model of Parkinson's disease assessed as restoration of descent time at 20 mg/kg, po administered for 3 consecutive days prior and subsequent to MPTP administration (four injections of MPTP, 2 h intervals, 20 mg/kg, i.p. injection by vertical grid test. In kind it is functional, organism-based. An outline of the steps: (§1)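 Mice dosed 20 mg/kg p.o. (or vehicle) for 3 consecutive days before and after MPTP (four i.p. injections, 20 mg/kg, 2 h apart); vertical grid test (turning, descent, total time) and coat-hanger scoring; n = 10–12 per group; mean ± SEM; one-way ANOVA with Tukey's test.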

Data set [2] addresses T1, Nuclear factor erythroid 2-related factor 2 (Homo sapiens, UniProt Q16236).
T1 sequence (Q16236 whole entry): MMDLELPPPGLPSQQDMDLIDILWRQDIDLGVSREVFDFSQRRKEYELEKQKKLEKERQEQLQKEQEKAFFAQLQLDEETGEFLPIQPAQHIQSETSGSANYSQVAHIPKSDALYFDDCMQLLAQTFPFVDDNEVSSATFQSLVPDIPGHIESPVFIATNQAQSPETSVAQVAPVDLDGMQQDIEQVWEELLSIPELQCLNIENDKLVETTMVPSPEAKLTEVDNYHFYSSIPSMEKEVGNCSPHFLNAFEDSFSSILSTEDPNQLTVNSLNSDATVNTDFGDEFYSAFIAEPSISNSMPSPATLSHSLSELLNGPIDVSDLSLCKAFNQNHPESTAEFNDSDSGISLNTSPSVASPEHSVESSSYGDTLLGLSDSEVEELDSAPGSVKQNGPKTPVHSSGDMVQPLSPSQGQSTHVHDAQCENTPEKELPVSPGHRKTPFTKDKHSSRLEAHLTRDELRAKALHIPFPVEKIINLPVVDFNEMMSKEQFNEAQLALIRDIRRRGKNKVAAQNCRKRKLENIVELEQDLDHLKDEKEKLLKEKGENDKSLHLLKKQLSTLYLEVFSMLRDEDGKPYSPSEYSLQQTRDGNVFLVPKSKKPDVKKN
Nature of the data set: Activation of ED-tagged Nrf2 in human U2OS cells co-expressing Keap1 assessed as induction of NRF2 translocation to nucleus after 6 hrs by beta-galactosidase based chemiluminescent assay. In kind it is cell-based.

For data set [3], the system named is Mus musculus. Nature of the data set: Protection against MPTP-induced DAergic neurotoxicity in C57B/6 mouse model of Parkinson's disease assessed as restoration of TH-positive neurons cell density in striatum at 20 mg/kg, po observed after 7 days by microscopic analysis. It counts as functional, organism-based. An outline of the steps:
(§2)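 MPTP mouse model with 20 mg/kg oral dosing; striatal and substantia nigra sections collected 7 days later and stained for tyrosine hydroxylase; striatal TH density and nigral TH-positive neuron counts; mean ± SEM; one-way ANOVA with Tukey's test.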

Data set [4] has as its target T2, Nuclear factor erythroid 2-related factor 2 (Mus musculus) (UniProt Q60795).
T2 sequence (whole entry): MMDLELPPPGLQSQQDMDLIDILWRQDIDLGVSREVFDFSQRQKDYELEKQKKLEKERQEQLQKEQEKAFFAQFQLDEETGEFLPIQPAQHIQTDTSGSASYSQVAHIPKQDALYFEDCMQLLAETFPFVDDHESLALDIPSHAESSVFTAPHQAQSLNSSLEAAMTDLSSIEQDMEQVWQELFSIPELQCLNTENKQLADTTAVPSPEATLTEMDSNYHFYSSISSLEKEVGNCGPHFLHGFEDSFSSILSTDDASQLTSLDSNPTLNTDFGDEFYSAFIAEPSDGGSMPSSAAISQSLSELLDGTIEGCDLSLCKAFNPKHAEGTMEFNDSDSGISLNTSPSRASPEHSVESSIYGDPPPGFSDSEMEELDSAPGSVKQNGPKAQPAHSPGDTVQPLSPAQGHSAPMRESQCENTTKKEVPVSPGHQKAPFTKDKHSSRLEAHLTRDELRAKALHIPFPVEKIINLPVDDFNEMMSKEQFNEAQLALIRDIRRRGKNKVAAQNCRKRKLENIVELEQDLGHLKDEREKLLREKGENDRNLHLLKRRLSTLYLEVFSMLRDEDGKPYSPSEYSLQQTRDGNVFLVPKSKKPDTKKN
Nature of the data set: Activation of Nrf2 in mouse BV-2 cells assessed as increase in GCLM level at 0.3 to 10 uM incubated for 12 hrs by Western blot analysis relative to control. It counts as cell-based. An outline of the steps:
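BV-2 cells treated for 12 h; HO-1, GCLM, GCLC protein by Western blot, normalized to β-actin; at least duplicate cultures, fold induction over untreated control ± SEM; paired t test.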

In data set [5] the test system is Mus musculus. Briefly: Anti-parkinson's activity in MPTP-induced C57Bl/6 mouse model of Parkinson's disease assessed as restoration of turning time at 20 mg/kg, po administered for 3 consecutive days prior and subsequent to MPTP administration (four injections of MPTP, 2 h intervals, 20 mg/kg, i.p. injection by vertical grid test. In kind it is functional, organism-based. An outline of the steps: as §1

Data set [6] concerns the target T2, Nuclear factor erythroid 2-related factor 2 (Mus musculus). Nature of the data set: Activation of Nrf2 in mouse BV-2 cells assessed as upregulation of GCLM mRNA expression at 1 to 10 uM incubated for 3 hrs by RT-qPCR analysis relative to control. It counts as cell-based. An outline of the steps:
(§3)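 BV-2 cells exposed to a range of concentrations for 3 h; HO-1, GCLM and GCLC mRNA quantified by RT-qPCR, normalized to β-actin; at least duplicate cultures, fold of untreated control ± SEM; paired t test.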
(Quantitative PCR measures a nucleic acid by following its amplification.)

Data set [7] shares this target. Briefly: Activation of Nrf2 in mouse BV-2 cells assessed as upregulation of GCLC mRNA expression at 1 to 10 uM incubated for 3 hrs by RT-qPCR analysis relative to control. In kind it is cell-based. An outline of the steps: as §3
Data set [8] addresses T3, Nuclear factor erythroid 2-related factor 2 (Homo sapiens) (UniProt Q16236).
T3 sequence (whole entry): T1 sequence (Q16236 whole entry)
Nature of the data set: Activation of Nrf2 in human SH-SY5Y cells assessed as increase in GCLM level at 0.3 to 3 uM incubated for 6 to 24 hrs by Western blot analysis relative to control. In kind it is cell-based. An outline of the steps: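 SH-SY5Y neuroblastoma cells treated for 6 or 24 h, then harvested; NQO1, GCLM, GCLC protein by Western blot with β-actin loading control; at least duplicate cultures, averaged, fold of untreated control ± SEM; paired t test.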
For orientation: A western blot detects proteins with antibodies after separation by electrophoresis.

Data set [9] relates to BV-2. Briefly: Antiinflammatory activity in mouse BV2 cells assessed as reduction in LPS-induced TNF-alpha production incubated for 24 hrs by ELISA. It counts as functional, cell-based. The method, boiled down: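 BV-2 cells given compound together with 1 μg/mL LPS for 24 h; mediator levels expressed relative to LPS-stimulated control ± SEM; at least duplicate cultures; paired t test.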
For orientation: ELISA stands for enzyme-linked immunosorbent assay.

Data set [10] in a line: Cytotoxicity against mouse BV2 cells assessed as cell viability at 3 uM incubated for 6 hrs by CCK-8 assay relative to control. In kind it is cell-based, BV-2. The conditions noted are these: read-out: Activity. The method, boiled down:
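BV-2 cells exposed to compound for 6 h, then viability measured; percent survival reported.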

Data set [11] has as its system Mus musculus. Briefly: Protection against MPTP-induced DAergic neurotoxicity in C57B/6 mouse model of Parkinson's disease assessed as restoration of TH-positive neurons cell density in SN at 20 mg/kg, po observed after 7 days by microscopic analysis. It counts as functional, organism-based. The method, boiled down:
as §2

Data set [12] deals with T2, Nuclear factor erythroid 2-related factor 2 (Mus musculus). Nature of the data set: Activation of Nrf2 in mouse BV-2 cells assessed as increase in nuclear Nrf2 level at 10 uM by Western blot analysis relative to control. In kind it is cell-based. The method, boiled down: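 BV-2 microglia treated 0.3–10 μM; Nrf2 measured by Western blot in nuclear extracts and whole-cell lysates; at least duplicate cultures, averaged, expressed as fold of untreated control ± SEM; paired t test.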

What is called EC50 is the concentration that produces a half-maximal response. In the case of `COc1ccccc1OS(=O)(=O)/C=C/c1ccccc1Cl`, the outcome in data set [1], in [3], in data set [5] and in data set [11] was Active. Further, the 50% effective concentration (EC50) in data set [2] was found to be 76 nM. For the same compound, the fold change (FC) in data set [4] was 5.6; in data set [6], 5.3; in [7], 2.3; in [8] it was 2.9; in data set [12], 17.6. In addition, the Activity result in [9] was “Dose-dependent effect”. The viability at 6 h, 3 µM in data set [10] is 97.6%.
